These results are taken from ChEMBL document CHEMBL1123708, “Resolved cis- and trans-2-amino-5-methoxy-1-methyltetralins: central dopamine receptor agonists and antagonists” (1987).

Activity calls are given as the source filed them. No cut-off for these calls is given here.

The test system of assay [1] is Rattus norvegicus. As to the kind of experiment: Change in rectal temperature induced by DiPr-5,6-ADTN at a dose of 22 umol/kg of compound by subcutaneous administration. Type of assay: functional. Summed up:
(§1)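 Rats received DiPr-5,6-ADTN (0.25 μmol/kg sc) 100 min and test compound sc 40 min before death. Rectal temperature change (°C) was recorded between 60 and 100 min after DiPr-5,6-ADTN. Values are mean ± SEM, n = 4, with Student's t test vs DiPr-5,6-ADTN alone.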

Assay [2] concerns Rattus norvegicus. As to the kind of experiment: Change in rectal temperature induced by DiPr-5,6-ADTN at a dose of 45 umol/kg of compound by subcutaneous administration. Type of assay: functional. Summed up: as §1
In assay [3] the test system is Rattus norvegicus. As to the kind of experiment: In vivo DOPA accumulation in non pretreated rat limbic system by subcutaneous administration; I denotes inactive. It counts as functional, organism-based. Summed up: (§2)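 Rats without pretreatment received test drug sc 65 min and NSD 1015 (100 mg/kg ip) 30 min before death, with saline controls. DOPA was measured in limbic or striatal tissue. Dose for half-maximal change was estimated from 4-5-dose curves (n = 3-5), maximal level as % of control.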

For assay [4], the system named is Rattus norvegicus. As to the kind of experiment: In vivo DOPA accumulation in non pretreated rat striatum system by subcutaneous administration; I denotes inactive. It counts as functional, organism-based. The method, boiled down:
as §2

The test system of assay [5] is Rattus norvegicus. As to the kind of experiment: In vivo DOPA accumulation in reserpine pretreated rat limbic system by subcutaneous administration. Type of assay: functional. The settings on record: sc. The method, boiled down:
(§3)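 Rats received reserpine (5 mg/kg sc) 18 h, test drug sc 60 min and NSD 1015 (100 mg/kg ip) 30 min before death, with saline controls. Limbic or striatal DOPA was measured. Dose for half-maximal decrease was estimated from 4-7-dose curves (n = 3-5), minimal level as % of control.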

Assay [6] deals with Rattus norvegicus. As to the kind of experiment: In vivo DOPA accumulation in reserpine pretreated rat striatum system by subcutaneous administration. The note with it: sc. Type of assay: functional. Summed up:
as §3

For assay [7], the system named is Rattus norvegicus. As to the kind of experiment: Locomotory activity was determined in non pretreated rats at a dose of 52 umol/kg by subcutaneous administration; I denotes inactive. Type of assay: functional. Summed up:
(§4)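 Untreated rats received test drug sc 5 min before a 30-min session in photocell motility meters, with accumulated counts recorded. Activity is expressed as percent of saline controls, mean ± SEM, n = 3-5. Gross behaviour was observed through a semitransparent mirror. Differences from saline controls were assessed by Student's t test.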

Assay [8] relates to Rattus norvegicus. As to the kind of experiment: Locomotory activity was determined in reserpine pretreated rats at a dose of 204 umol/kg by subcutaneous administration. Value is the accumulation counts/30 min. Type of assay: functional. The method, boiled down:
(§5)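 Rats were given reserpine 5 mg/kg sc 18 h beforehand, then test drug sc immediately before the activity session. Motor activity was recorded by photocells in motility meters as accumulated counts over 30 min, mean ± SEM, n = 3-4. Gross behaviour was watched for signs of stimulation. Reserpine-only controls were included.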

Assay [9] concerns Rattus norvegicus. As to the kind of experiment: Locomotory activity was determined in non pretreated rats at a dose of 3.2 umol/kg by subcutaneous administration; I denotes inactive. It counts as functional, organism-based. Summed up: as §4
For assay [10], the target named is T1, Dopamine receptor (Rattus norvegicus) (UniProt P25115+P19020+P30729+P18901+P61169). The settings on record: 22 uM.
For assay [11], the target named is T1, Dopamine receptor (Rattus norvegicus). The settings on record: 45 uM.
Assay [12] has as its system Rattus norvegicus. As to the kind of experiment: Locomotory activity was determined in reserpine pretreated rats at a dose of 3.2 umol/kg by subcutaneous administration. Value is the accumulation counts/30 min. It counts as functional. Summed up: as §5
The test system of assay [13] is Rattus norvegicus. As to the kind of experiment: Locomotory activity was determined in non pretreated rats at a dose of 0.32 umol/kg by subcutaneous administration. It counts as functional. The method, boiled down: as §4
Assay [14] concerns Rattus norvegicus. As to the kind of experiment: Locomotory activity was determined in non pretreated rats at a dose of 3.2 umol/kg by subcutaneous administration. It counts as functional. The method, boiled down:
as §4

Usually ED50 stands for the dose at which the effect has come halfway, by size or by number of responders.

As for `CCCN(CCC)[C@H]1CCc2c(OC)cccc2[C@H]1C`, the results for the Body temp change with Rattus norvegicus [1] and in the assay on Rattus norvegicus [2] were 0.12 °C and 0.5 °C, respectively. For the same compound, the ED50 entry in the assay with Rattus norvegicus [3] and with Rattus norvegicus [4] was “inactive” each time. For the same compound, the ED50 turned out to be 5.5 µmol/kg in the assay on Rattus norvegicus [5] and 5.8 µmol/kg in the assay on Rattus norvegicus [6]. The outcome in the assay with Rattus norvegicus [7] and in the assay on Rattus norvegicus [9] was inactive. Also, in the assay on Rattus norvegicus [8], the Activity is 8 counts/30 min. Further, the Binding was found to be 106% in [10] and 94% in assay [11].
For `CN1CCc2cccc3c2[C@H]1Cc1ccc(O)c(O)c1-3` [APOMORPHINE], the 50% effective dose (ED50) in the assay on Rattus norvegicus [5] came to 0.041 µmol/kg; in the assay on Rattus norvegicus [6] it was 0.044 µmol/kg. Also, the values for the Activity in the assay with Rattus norvegicus [12], in the assay with Rattus norvegicus [13] and in the assay on Rattus norvegicus [14] were 366 counts/30 min, 52% and 277%, respectively.
